In ChEMBL document CHEMBL1134845, “Syntheses and biological activities of a novel group of steroidal derived inhibitors for human Cdc25A protein phosphatase” (J Med Chem, 2001):

What was measured:
[1] = biological target: T1, M-phase inducer phosphatase 1 (Homo sapiens, UniProt P30304); assay: Inhibitory activity tested against cell division cycle 25A (assay using p-nitrophenyl phosphate (pNPP) as substrate)
T1 sequence (P30304 whole entry): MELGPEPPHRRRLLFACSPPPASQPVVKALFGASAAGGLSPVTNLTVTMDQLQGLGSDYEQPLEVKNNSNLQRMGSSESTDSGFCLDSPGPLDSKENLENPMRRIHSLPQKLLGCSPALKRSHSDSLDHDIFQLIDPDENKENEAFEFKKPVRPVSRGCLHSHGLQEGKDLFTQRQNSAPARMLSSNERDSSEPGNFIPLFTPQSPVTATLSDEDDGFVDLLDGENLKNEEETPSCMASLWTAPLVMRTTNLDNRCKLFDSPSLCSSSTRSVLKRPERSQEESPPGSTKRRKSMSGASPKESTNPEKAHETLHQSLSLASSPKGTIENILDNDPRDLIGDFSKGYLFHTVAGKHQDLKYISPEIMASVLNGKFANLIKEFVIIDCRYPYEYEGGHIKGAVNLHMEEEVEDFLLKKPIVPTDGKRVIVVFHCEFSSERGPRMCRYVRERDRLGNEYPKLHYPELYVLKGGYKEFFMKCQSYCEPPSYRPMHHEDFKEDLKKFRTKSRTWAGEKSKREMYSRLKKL

[2] = tested on: 786-0; assay: Growth inhibitory activity was determined against 786-0 cancer cell line of Renal cancer; assay type: functional; settings: Homo sapiens
In short: (§1)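 NCI 60 human tumour cell line screen run at the National Cancer Institute. Cell growth and viability read with the protein stain sulforhodamine B, which binds basic amino acids of cells left attached after washing. […] MG MID is the mean GI50 calculated over all panels.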

[3] = tested on: A549; assay: Growth inhibitory activity was determined against A549/ATCC cancer cell line of non-small cell lung cancer; assay type: functional, Homo sapiens; settings: Homo sapiens, A549
In short: as §1

[4] = tested on: COLO 205; assay: Growth inhibitory activity was determined against COLO 205 cancer cell line colon cancer; assay type: functional, Homo sapiens; settings: Homo sapiens, COLO 205
In short: as §1

[5] = biological target: T1, M-phase inducer phosphatase 1; assay: Inhibitory activity tested against cell division cycle 25A (assay using fluorescein diphosphate (FDP) as substrate)
In short: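 Recombinant human GST-Cdc25A fusion protein, each batch calibrated so that FDP was dephosphorylated linearly over 20 min. Fluorescein diphosphate was the substrate. Reactions ran 15 min at 25 °C in the dark and were stopped with sodium orthovanadate. IC50 came from at least two independent runs, each in triplicate.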

[6] = tested on: HT-29; assay: Growth inhibitory activity was determined against HT-29 cancer cell line colon cancer; assay type: functional, Homo sapiens; settings: Homo sapiens, HT-29
In short: as §1

[7] = tested on: HCC 2998; assay: Growth inhibitory activity was determined against HCC2998 cancer cell line colon cancer; assay type: functional, Homo sapiens; settings: Homo sapiens, HCC 2998
In short: as §1

[8] = tested on: LOX IMVI; assay: Growth inhibitory activity was determined against LOX IMVI cancer cell line of melanoma; assay type: functional, Homo sapiens; settings: Homo sapiens, LOX IMVI
In short: as §1

[9] = tested on: NCI-H23; assay: Growth inhibitory activity was determined against NCI-H23 cancer cell line of non-small cell lung cancer; assay type: functional, Homo sapiens; settings: Homo sapiens, NCI-H23
In short: as §1

[10] = tested on: NCI-H522; assay: Growth inhibitory activity was determined against NCI-H522 cancer cell line of non-small cell lung cancer; assay type: functional; settings: Homo sapiens
In short: as §1

[11] = tested on: NCI/ADR-RES; assay: Growth inhibitory activity was determined against NCI/ADR-RES cancer cell line of Breast cancer; assay type: functional, Homo sapiens; settings: Homo sapiens, NCI/ADR-RES
In short: as §1

[12] = tested on: OVCAR-8; assay: Growth inhibitory activity was determined against OVCAR-8 cancer cell line of Ovarian cancer; assay type: functional; settings: Homo sapiens
In short: as §1

[13] = tested on: SN12C; assay: Growth inhibitory activity was determined against SN12C cancer cell line of Renal cancer; assay type: functional; settings: Homo sapiens
In short: as §1

[14] = tested on: SF-539; assay: Growth inhibitory activity was determined against SF-539 cancer cell line of CNS cancer; assay type: functional; settings: Homo sapiens
In short: as §1

[15] = tested on: SF-268; assay: Growth inhibitory activity was determined against SF-268 cancer cell line of CNS cancer; assay type: functional; settings: Homo sapiens
In short: as §1

[16] = tested on: SK-MEL-5; assay: Growth inhibitory activity was determined against SK-MEL-5 cancer cell line of melanom; assay type: functional; settings: Homo sapiens
In short: as §1

[17] = tested on: UO-31; assay: Growth inhibitory activity was determined against UO-31 cancer cell line of Renal cancer; assay type: functional; settings: Homo sapiens
In short: as §1

[18] = tested on: U-251; assay: Growth inhibitory activity was determined against U-251 cancer cell line of CNS cancer; assay type: functional; settings: Homo sapiens
In short: as §1

[19] = tested on: PC-3; assay: Growth inhibitory activity was determined against PC-3 cancer cell line of Prostate cancer; assay type: functional; settings: Homo sapiens
In short: as §1

[20] = tested on: T47D; assay: Growth inhibitory activity was determined against T-47D cancer cell line of Breast cancer; assay type: functional, Homo sapiens; settings: Homo sapiens, T47D
In short: as §1

[21] = tested on: OVCAR-3; assay: Growth inhibitory activity was determined against OVCAR-3 cancer cell line of Ovarian cancer; assay type: functional; settings: Homo sapiens
In short: as §1

[22] = tested on: BT-549 (Homo sapiens); assay: Growth inhibitory activity was determined against BT-549 cancer cell line of Breast cancer; settings: Homo sapiens, BT-549
[23] = tested on: 786-0; assay: Growth inhibitory activity was determined against 786-0 cancer cell line of renal cancer; assay type: functional; settings: Homo sapiens
In short: as §1

[24] = tested on: A549; assay: Inhibitory activity against A549 human adenocarcinoma; assay type: functional, cell-based
In short: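 Soft agar clonogenic assay of anchorage-independent growth, using HT-29 colon and A549 lung adenocarcinoma cells. The value is the compound concentration that cut colony number to 50% of control.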

[25] = biological target: T1, M-phase inducer phosphatase 1; assay: Inhibitory activity tested against cell division cycle 25A (assay using p-nitro phenyl phosphate (pNPP) as substrate)
[26] = tested on: SN12C; assay: Growth inhibitory activity was determined against SN12C cancer cell line of renal cancer; assay type: functional; settings: Homo sapiens
In short: as §1

[27] = tested on: SK-MEL-5; assay: Growth inhibitory activity was determined against SK-MEL-5 cancer cell line of melanoma; assay type: functional, Homo sapiens; settings: Homo sapiens, SK-MEL-5
In short: as §1

[28] = tested on: UO-31; assay: Growth inhibitory activity was determined against UO-31 cancer cell line of renal cancer; assay type: functional; settings: Homo sapiens
In short: as §1

[29] = biological target: T2, Receptor-type tyrosine-protein phosphatase C (Homo sapiens, UniProt P08575); assay: Inhibitory activity tested against Human CD45 Phosphatase (assay using p-nitrophenyl phosphate (pNPP) as substrate)
T2 sequence (P08575 whole entry): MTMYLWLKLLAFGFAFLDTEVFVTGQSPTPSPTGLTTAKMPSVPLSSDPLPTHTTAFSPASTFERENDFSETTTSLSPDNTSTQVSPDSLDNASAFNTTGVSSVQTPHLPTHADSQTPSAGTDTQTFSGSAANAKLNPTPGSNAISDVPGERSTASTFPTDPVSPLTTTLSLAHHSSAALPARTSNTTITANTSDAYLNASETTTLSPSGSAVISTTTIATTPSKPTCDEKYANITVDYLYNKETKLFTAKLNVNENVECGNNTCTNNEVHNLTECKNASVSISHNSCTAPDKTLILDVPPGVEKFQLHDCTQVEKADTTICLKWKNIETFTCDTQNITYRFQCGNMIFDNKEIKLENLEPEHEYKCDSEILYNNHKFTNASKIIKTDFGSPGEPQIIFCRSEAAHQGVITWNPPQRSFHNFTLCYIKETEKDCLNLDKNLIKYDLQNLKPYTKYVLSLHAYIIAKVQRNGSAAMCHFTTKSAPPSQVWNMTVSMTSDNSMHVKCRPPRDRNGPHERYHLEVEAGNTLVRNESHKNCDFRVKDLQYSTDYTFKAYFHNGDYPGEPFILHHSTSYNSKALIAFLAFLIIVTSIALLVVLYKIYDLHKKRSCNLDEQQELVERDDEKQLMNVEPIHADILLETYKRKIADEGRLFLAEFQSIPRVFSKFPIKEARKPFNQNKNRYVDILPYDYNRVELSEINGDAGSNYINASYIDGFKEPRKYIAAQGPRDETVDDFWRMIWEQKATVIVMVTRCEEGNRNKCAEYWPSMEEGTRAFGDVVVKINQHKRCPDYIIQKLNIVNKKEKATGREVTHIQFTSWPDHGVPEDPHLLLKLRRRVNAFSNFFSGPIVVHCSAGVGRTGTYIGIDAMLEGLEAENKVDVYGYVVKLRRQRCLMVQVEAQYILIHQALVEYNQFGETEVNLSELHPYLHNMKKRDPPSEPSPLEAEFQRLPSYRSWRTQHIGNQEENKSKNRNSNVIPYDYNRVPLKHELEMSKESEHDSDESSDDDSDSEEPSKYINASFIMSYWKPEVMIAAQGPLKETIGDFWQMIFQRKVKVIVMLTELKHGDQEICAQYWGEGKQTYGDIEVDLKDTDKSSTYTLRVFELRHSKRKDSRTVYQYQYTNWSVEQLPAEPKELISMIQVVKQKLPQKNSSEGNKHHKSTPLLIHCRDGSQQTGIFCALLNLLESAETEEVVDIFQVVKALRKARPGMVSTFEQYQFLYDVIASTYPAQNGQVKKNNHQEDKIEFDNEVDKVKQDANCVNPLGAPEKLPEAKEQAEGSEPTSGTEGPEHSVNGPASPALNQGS

| Structure (SMILES) | GI50 [3] [µM] | GI50 [4] [µM] | IC50 [5] [µM] | GI50 [6] [µM] | GI50 [8] [µM] | GI50 [9] [µM] | GI50 [10] [µM] | GI50 [11] [µM] | GI50 [12] [µM] | GI50 [14] [µM] | GI50 [15] [µM] | GI50 [18] [µM] | GI50 [19] [µM] | GI50 [20] [µM] | GI50 [21] [µM] | GI50 [22] [µM] | also measured |
| --- | --- | --- | --- | --- | --- | --- | --- | --- | --- | --- | --- | --- | --- | --- | --- | --- | --- |
| CC1=CC[C@H]2C(C)(C)CCC[C@]2(C)[C@H]1C(C)[C@H](OS(=O)(=O)O)[C@H](C)CCCc1ccoc1 (stereo not given in full) |  |  |  |  |  |  |  |  |  |  |  |  |  |  |  |  | IC50 [1]: 7.8 µM |
| CC(C)CCC[C@@H](C)[C@H]1CC[C@H]2[C@H](CC(=O)O)[C@@H]([C@@]3(C)CCCCC3=O)CC[C@]12C | 10.8 | > 25 | 5.9 | 15.7 | 16.7 | 19 | > 25 | 14.6 | 13.5 | > 25 | > 25 | 14 | 16 | 16.9 | > 25 | 13 | GI50 [2]: 18.5 µM; GI50 [7]: 18.8 µM; GI50 [13]: 13.4 µM; GI50 [16]: > 25 µM; GI50 [17]: > 25 µM |
| CC(C)CCCC(C)[C@H]1CC[C@H]2[C@@H]3CC(=O)O[C@](C)(CC/C=C\C#N)[C@H]3CC[C@]12C (stereo not given in full) | 15 | 8.49 | 29 | 4.85 | 5.15 | 14.8 | 0.89 | > 25 | 8.72 | > 25 | 3.19 | 9.49 | 9.73 | 8.35 | 13.3 | > 25 | GI50 [23]: 7.54 µM; IC50 [24]: 7.2 µM; IC50 [25]: > 100 µM; GI50 [26]: 5.08 µM; GI50 [27]: 4.57 µM; GI50 [28]: 0.39 µM; IC50 [29]: > 100 µM |
